ChEMBL document CHEMBL3396946, “Design, synthesis and pharmacological evaluation of N-[4-(4-(alkyl/aryl/heteroaryl)-piperazin-1-yl)-phenyl]-carbamic acid ethyl ester derivatives as novel anticonvulsant agents” (Bioorg Med Chem Lett, 2015)
Activity calls are given as the source filed them. The calls are words filed in the database; no cut-off is given here.

Experiments:
Mus musculus [1] = assay: Anticonvulsant activity in intraperitoneally dosed Swiss albino mouse assessed as reduction in electrical stimulus-induced seizures after 0.5 hrs by maximal electroshock seizure test; type: functional
Method in brief: (§1)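 Adult male Swiss albino mice; test agents given i.p. at 30, 100 and 300 mg/kg, with animals examined 0.5 h and 4.0 h after injection. Value is the minimal dose protecting half or more of the mice; a dash means no activity at 300 mg/kg.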

Mus musculus [2] = assay: Anticonvulsant activity in intraperitoneally dosed Swiss albino mouse assessed as reduction in electrical stimulus-induced seizures after 4 hrs by maximal electroshock seizure test; type: functional; method in brief: as §1
[3] = Neurological toxicity in intraperitoneally dosed Swiss albino mouse assessed as motor impairment after 0.5 hrs by rotarod test; type: organism-based; settings: in vivo, ip, read-out: MTD50
[4] = Neurological toxicity in intraperitoneally dosed Swiss albino mouse assessed as motor impairment after 4 hrs by rotarod test; type: organism-based; settings: in vivo, ip, read-out: MTD50
Mus musculus [5] = assay: Anticonvulsant activity in Swiss albino mouse assessed as reduction in clonic seizures at 300 mg/kg, ip after 0.5 hrs by subcutaneous pentylenetetrazole seizure test; type: functional, organism-based; set-up: dose 300 mg/kg; method in brief: as §1
Mus musculus [6] = assay: Anticonvulsant activity in Swiss albino mouse assessed as reduction in clonic seizures at 300 mg/kg, ip after 4 hrs by subcutaneous pentylenetetrazole seizure test; type: functional, organism-based; set-up: dose 300 mg/kg; method in brief: as §1
Mus musculus [7] = assay: Anticonvulsant activity in Swiss albino mouse assessed as reduction in electrical stimulus-induced seizures at 300 mg/kg, ip after 0.5 hrs by maximal electroshock seizure test; type: functional, organism-based; set-up: dose 300 mg/kg; method in brief: as §1
Mus musculus [8] = assay: Anticonvulsant activity in Swiss albino mouse assessed as reduction in electrical stimulus-induced seizures at 300 mg/kg, ip after 4 hrs by maximal electroshock seizure test; type: functional, organism-based; set-up: dose 300 mg/kg; method in brief: as §1
Mus musculus [9] = assay: Neurological toxicity in Swiss albino mouse assessed as motor impairment at 300 mg/kg, ip after 0.5 hrs by rotarod test; type: organism-based; set-up: dose 300 mg/kg, route intraperitoneal; settings: in vivo
Method in brief: (§2)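 Adult male Swiss albino mice dosed i.p. at 30, 100 and 300 mg/kg, examined at 0.5 h and 4.0 h. Neurotoxicity is scored as failure to hold onto the rotating rod, with three successive trials. Value is the minimal dose active in half or more of the mice.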

Mus musculus [10] = assay: Neurological toxicity in Swiss albino mouse assessed as motor impairment at 300 mg/kg, ip after 4 hrs by rotarod test; type: organism-based; set-up: dose 300 mg/kg, route intraperitoneal; settings: in vivo; method in brief: as §2
Mus musculus [11] = assay: Anticonvulsant activity in intraperitoneally dosed Swiss albino mouse assessed as reduction in clonic seizures after 4 hrs by subcutaneous pentylenetetrazole seizure test; type: functional; method in brief: as §1
Mus musculus [12] = assay: Anticonvulsant activity in intraperitoneally dosed Swiss albino mouse assessed as reduction in clonic seizures after 0.5 hrs by subcutaneous pentylenetetrazole seizure test; type: functional; method in brief: as §1
Mus musculus [13] = assay: Toxicity in Swiss albino mouse assessed as induction of sedation at 100 mg/kg, ip after 0.5 hrs during maximal electroshock seizure test; type: organism-based; set-up: dose 100 mg/kg, route intraperitoneal; settings: in vivo
Mus musculus [14] = assay: Toxicity in Swiss albino mouse assessed as induction of sedation at 300 mg/kg, ip after 0.5 hrs during subcutaneous pentylenetetrazole seizure test; type: organism-based; set-up: dose 300 mg/kg
Mus musculus [15] = assay: Toxicity in Swiss albino mouse assessed as induction of death following tonic extension at 300 mg/kg, ip after 0.5 hrs during maximal electroshock seizure test; type: organism-based; set-up: dose 300 mg/kg, route intraperitoneal; settings: in vivo
Mus musculus [16] = assay: Toxicity in Swiss albino mouse assessed as induction of myoclonic jerks at 100 mg/kg, ip after 4 hrs during subcutaneous pentylenetetrazole seizure test; type: organism-based; set-up: dose 100 mg/kg

SMILES	MED50 (Mus musculus [1]) [mg/kg]	MED50 (Mus musculus [2]) [mg/kg]	TD50 at 0.5 h [3] [mg/kg]	TD50 at 4 h [4] [mg/kg]	Activity (Mus musculus [5])	Activity (Mus musculus [6])	Activity (Mus musculus [7])	Activity (Mus musculus [8])	Activity (Mus musculus [9])	Activity (Mus musculus [10])	MED50 (Mus musculus [11]) [mg/kg]	MED50 (Mus musculus [12]) [mg/kg]	Activity (Mus musculus [13])	Activity (Mus musculus [14])	Activity (Mus musculus [15])	Activity (Mus musculus [16])
CCOC(=O)Nc1ccc(N2CCN(c3ccccn3)CC2)cc1	100	100	100	100	inactive	inactive										
CCOC(=O)Nc1ccc(N2CCN(c3ccc(F)cc3)CC2)cc1		300			inactive	inactive	inactive	inactive	Non-toxic	Non-toxic						
CCOC(=O)Nc1ccc(N2CCN(c3ccc(OC)cc3)CC2)cc1	100				inactive			inactive	Non-toxic	Non-toxic	100					
CCOC(=O)Nc1ccc(N2CCN(c3ccc(C(F)(F)F)cc3)CC2)cc1	100					inactive		inactive				300	Toxic	Toxic		
CCOC(=O)Nc1ccc(N2CCN(c3ccc(Cl)cc3)CC2)cc1	100	300									100	100	Toxic			
CCOC(=O)Nc1ccc(N2CCN(c3ncccn3)CC2)cc1	100	300			inactive	inactive			Non-toxic	Non-toxic					Toxic	
CCC1(C)CC(=O)NC1=O (stereo not drawn) [ETHOSUXIMIDE]							inactive	inactive	Non-toxic	Non-toxic	300	100				
CCOC(=O)Nc1ccc(N2CCN(CC)CC2)cc1					inactive	inactive	inactive	inactive	Non-toxic	Non-toxic						
CCOC(=O)Nc1ccc(N2CCN(c3ccccc3)CC2)cc1	30	300							Non-toxic	Non-toxic	300	300				
CCOC(=O)Nc1ccc(N2CCN(Cc3ccccc3)CC2)cc1	100	100			inactive	inactive			Non-toxic	Non-toxic						
CCOC(=O)Nc1ccc(N2CCN(C(c3ccc(F)cc3)c3ccc(F)cc3)CC2)cc1		300			inactive		inactive		Non-toxic	Non-toxic	100					Toxic
